Source: ChEMBL document CHEMBL3627613, “4-Aminoquinoline derivatives as novel Mycobacterium tuberculosis GyrB inhibitors: Structural optimization, synthesis and biological evaluation” (Eur J Med Chem, 2015)
≈ marks a conversion by molar mass, not a printed value. Calls of active or inactive are those of the source. The rule behind the calls is not given here.

Columns and labels:
DNA gyrase subunit B = DNA gyrase subunit B (Mycobacterium smegmatis, UniProt P0C559); assay: Inhibition of Mycobacterium smegmatis DNA gyrase B expressed in Escherichia coli BL21 (DE3) pLysS cells assessed as reduction in ATPase activity incubated for 100 mins by inorganic phosphate detection assay; set-up: species or system Mycolicibacterium smegmatis
[1] = molecular target: DNA gyrase subunit B (Staphylococcus aureus) (UniProt P0A0K8); assay: Inhibition of Staphylococcus aureus DNA gyrase B assessed as reduction in ATPase activity at 100 uM incubated for 100 mins by inorganic phosphate detection assay
[2] = molecular target: DNA gyrase subunit B (Escherichia coli) (UniProt P0AES6); assay: Inhibition of Escherichia coli Inspiralis DNA gyrase B assessed as reduction in ATPase activity at 100 uM incubated for 100 mins by inorganic phosphate detection assay
[3] = molecular target: DNA gyrase subunit A/DNA gyrase subunit B (Mycobacterium tuberculosis (strain ATCC 25618 / H37Rv), UniProt P9WG45+P9WG47); assay: Inhibition of DNA gyrase GyrA/GyrB in Mycobacterium tuberculosis incubated for 30 mins assessed as reduction in supercoiling of relaxed relaxed pBR322 DNA by ethidium bromide staining based agarose gel electrophoresis method
[4] = tested on: Mycobacterium tuberculosis; assay: Antimycobacterial activity against Mycobacterium tuberculosis H37Rv assessed as growth inhibition incubated for 7 days by microplate alamar blue assay; assay type: functional; conditions: 168 h
In short: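 M. tuberculosis H37Rv inoculum from fresh LJ medium, resuspended in 7H9 broth (0.1% casitone, 0.5% glycerol, OADC), set to McFarland No. 1 and diluted 1:20. Two-fold serial compound dilutions in 7H9-S, with growth and sterile controls. Incubated 7 days at 37 °C, then alamar blue overnight. MIC is the lowest concentration preventing the blue-to-pink colour change.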

[5] = Cytotoxicity against mouse RAW264.7 cells assessed as inhibition of cell viability at 50 uM incubated for 48 hrs at 37 degC by MTT assay relative to control; assay type: cell-based; conditions: read-out: INH
In short: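 RAW 264.7 mouse macrophages, 5×10^5 cells per well, exposed to compound for 48 h at 37 °C under 5% CO2. MTT added 4 h before the end. Formazan dissolved in DMSO and absorbance read at 560 nm against blank. Triplicates, run twice.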

[6] = molecular target: DNA gyrase subunit B (Mycobacterium smegmatis) (UniProt P0C559); assay: Binding affinity to Mycobacterium smegmatis DNA gyrase B assessed as changing in melting temperature of the protein-ligand complex by differential scanning fluorometry; conditions: Mycolicibacterium smegmatis
In short: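 His-tagged M. smegmatis GyrB expressed in E. coli BL21(DE3)pLysS and Ni-NTA purified, used at 2 mg/mL. Native protein and protein-ligand complex heated from 25 to 95 °C in 0.1 °C steps with 50X SYPRO orange. Read-out is the Tm shift of the complex relative to native protein.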

DNA gyrase subunit B (Staphylococcus aureus), sequence (P0A0K8 2-644 limits assumed): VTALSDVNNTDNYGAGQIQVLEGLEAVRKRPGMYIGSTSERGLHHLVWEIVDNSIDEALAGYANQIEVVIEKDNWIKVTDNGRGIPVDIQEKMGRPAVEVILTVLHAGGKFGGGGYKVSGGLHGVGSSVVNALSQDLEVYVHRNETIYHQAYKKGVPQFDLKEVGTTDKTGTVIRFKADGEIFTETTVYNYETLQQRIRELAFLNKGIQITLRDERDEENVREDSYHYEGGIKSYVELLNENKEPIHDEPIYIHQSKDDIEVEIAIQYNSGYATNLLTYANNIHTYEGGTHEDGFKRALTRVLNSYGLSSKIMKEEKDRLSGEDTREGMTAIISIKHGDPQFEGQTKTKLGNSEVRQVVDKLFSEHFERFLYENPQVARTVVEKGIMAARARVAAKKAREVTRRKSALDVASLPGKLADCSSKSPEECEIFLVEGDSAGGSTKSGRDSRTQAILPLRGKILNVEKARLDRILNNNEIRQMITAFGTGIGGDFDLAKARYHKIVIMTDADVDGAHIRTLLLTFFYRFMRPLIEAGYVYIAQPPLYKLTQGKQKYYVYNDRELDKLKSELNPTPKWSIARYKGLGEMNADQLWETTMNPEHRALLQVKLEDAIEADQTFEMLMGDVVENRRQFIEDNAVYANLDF
DNA gyrase subunit A/DNA gyrase subunit B, sequence (P9WG45 whole entry): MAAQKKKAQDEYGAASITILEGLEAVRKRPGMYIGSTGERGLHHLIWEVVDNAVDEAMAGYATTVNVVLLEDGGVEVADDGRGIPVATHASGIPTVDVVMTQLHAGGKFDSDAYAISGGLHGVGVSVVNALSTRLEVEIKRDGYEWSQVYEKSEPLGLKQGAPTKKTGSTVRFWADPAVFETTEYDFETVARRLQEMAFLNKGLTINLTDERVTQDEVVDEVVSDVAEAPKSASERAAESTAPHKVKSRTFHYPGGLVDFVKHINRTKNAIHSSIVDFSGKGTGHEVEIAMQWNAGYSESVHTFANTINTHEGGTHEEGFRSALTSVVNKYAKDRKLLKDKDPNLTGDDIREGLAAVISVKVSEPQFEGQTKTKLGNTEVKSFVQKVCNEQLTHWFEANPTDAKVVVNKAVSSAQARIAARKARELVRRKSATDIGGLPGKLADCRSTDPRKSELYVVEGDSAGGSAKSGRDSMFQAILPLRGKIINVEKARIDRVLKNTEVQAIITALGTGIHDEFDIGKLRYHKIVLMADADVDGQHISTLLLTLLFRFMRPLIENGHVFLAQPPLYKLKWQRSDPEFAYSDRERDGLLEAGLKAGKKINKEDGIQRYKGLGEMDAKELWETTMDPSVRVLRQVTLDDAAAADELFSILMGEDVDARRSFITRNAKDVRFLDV
DNA gyrase subunit A/DNA gyrase subunit B, sequence (P9WG47 whole entry): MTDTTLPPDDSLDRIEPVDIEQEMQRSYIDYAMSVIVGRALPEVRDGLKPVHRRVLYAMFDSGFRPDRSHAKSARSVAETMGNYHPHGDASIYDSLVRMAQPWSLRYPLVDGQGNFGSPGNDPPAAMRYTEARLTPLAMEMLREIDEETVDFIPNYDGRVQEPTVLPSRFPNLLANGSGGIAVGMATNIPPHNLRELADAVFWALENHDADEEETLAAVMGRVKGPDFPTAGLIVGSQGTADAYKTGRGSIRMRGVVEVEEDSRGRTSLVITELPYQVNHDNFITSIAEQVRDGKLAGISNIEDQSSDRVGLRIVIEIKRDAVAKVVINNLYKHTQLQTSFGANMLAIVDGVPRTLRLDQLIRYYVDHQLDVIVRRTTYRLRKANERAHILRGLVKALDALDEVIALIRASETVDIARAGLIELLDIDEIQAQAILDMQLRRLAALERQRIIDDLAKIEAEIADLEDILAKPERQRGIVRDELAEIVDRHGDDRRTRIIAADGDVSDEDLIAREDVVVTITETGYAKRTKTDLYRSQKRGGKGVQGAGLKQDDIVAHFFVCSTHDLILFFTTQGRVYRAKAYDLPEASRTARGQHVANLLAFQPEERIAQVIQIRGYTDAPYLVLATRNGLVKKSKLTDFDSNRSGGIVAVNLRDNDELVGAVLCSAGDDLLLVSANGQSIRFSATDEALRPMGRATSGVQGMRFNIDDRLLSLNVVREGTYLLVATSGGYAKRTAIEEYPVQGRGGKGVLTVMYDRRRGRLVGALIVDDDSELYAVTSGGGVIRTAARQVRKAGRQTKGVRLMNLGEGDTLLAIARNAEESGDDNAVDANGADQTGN
DNA gyrase subunit B (Mycobacterium smegmatis), sequence (P0C559 2-675 limits assumed): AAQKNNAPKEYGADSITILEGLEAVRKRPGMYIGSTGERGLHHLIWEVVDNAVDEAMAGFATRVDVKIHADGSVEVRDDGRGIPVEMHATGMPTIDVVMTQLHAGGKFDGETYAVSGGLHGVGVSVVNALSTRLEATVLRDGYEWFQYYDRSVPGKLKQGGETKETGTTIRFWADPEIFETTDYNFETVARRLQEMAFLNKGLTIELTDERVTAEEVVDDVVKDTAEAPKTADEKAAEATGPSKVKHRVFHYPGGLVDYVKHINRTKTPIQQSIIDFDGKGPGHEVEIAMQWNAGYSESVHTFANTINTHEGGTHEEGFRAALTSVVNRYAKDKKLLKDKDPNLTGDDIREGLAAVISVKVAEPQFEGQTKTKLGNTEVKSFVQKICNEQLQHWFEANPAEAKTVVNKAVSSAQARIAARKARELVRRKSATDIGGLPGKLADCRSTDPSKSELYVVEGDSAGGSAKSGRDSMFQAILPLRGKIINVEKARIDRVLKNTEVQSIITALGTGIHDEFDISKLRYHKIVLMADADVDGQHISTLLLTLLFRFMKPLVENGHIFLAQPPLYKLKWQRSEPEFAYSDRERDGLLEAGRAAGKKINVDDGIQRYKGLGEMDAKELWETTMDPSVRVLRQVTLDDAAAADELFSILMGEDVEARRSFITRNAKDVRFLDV
DNA gyrase subunit B, sequence (P0C559 whole entry): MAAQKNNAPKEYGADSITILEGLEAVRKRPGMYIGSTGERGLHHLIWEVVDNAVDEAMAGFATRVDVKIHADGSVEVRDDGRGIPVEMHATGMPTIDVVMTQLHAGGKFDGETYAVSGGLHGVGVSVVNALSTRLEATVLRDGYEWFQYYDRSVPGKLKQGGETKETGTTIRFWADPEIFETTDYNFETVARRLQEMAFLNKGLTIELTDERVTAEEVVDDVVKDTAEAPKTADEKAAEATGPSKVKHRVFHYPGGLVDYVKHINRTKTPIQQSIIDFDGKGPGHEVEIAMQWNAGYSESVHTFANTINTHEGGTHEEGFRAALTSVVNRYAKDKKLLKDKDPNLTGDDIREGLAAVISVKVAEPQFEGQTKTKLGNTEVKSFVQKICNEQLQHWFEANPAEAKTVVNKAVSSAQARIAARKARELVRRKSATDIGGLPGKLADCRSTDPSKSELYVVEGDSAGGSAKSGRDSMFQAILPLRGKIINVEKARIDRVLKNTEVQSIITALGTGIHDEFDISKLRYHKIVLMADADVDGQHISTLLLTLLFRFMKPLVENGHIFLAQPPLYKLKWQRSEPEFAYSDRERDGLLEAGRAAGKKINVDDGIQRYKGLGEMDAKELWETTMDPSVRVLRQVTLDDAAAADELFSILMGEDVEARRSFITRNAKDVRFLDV

## CCN1CCN(CCCOc2ccc(Nc3c(C(=O)O)cnc4ccc(OC)cc34)cc2)CC1
DNA gyrase subunit B
  IC50: 860 nM
[1]
  inhibition: inactive
[2]
  inhibition: inactive
[3]
  IC50: 630 nM
[4]
  MIC: 3.3 µM (≈ 1.53 µg/mL)
[5]
  cytotoxicity at 48 h, 50 µM: 0.66%
[6]
  ΔTm: 3.3 °C
